Screening results from PubChem BioAssay.
An excerpt weighted towards active compounds, which were near 2.9% of everything screened.
CaV13 FRET inh – Primary screen for inhibitors of IQ motif and Ca2+-dependent inactivation inhibitor domain binding in CACNA1D, Förster resonance energy transfer in living cells, … | hit rate 0.098% among 340,000 | HEK cells, CFP/YFP FRET ICDI-IQ, plate reader, 10 min; percent FRET-ratio fall versus neutral wells | inhibition, % at 12.3 µM;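 active = mean replicate inhibition of at least 30% and at least 1% of replicates passing that level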;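 also: 0% = median of the neutral control wells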
ADAM10 inh – ADAM10 inhibition, QFRET primary screen | O14672 | recombinant ADAM10, EDANS/DABCYL FRET peptide cleavage, 3 h | inhibition, % at 7 µM | hit rate 0.62% among 370,000 | AID 720582;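 active = inhibition above a per-campaign cutoff equal to the mean of compounds falling between control-based bounds plus 3 SD, cut at about 20% in these data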;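 also: 0% = DMSO wells while the 100% control is not disclosed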
FAS TE block – blocks the thioesterase domain of human fatty acid synthase; P49327; inhibition, % at 15 µM; hit rate 0.67% among 360,000; recombinant FAS-TE, OMFH fluorogenic substrate, fluorescence endpoint;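 active = compounds whose normalised, plate-corrected inhibition of enzyme fluorescence in the single-dose primary screen is 50% or more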;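 also: 0% = DMSO with enzyme and 100% = substrate without enzyme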
Arr AP2 block – blocks beta-arrestin peptide binding to AP2 adaptin. inhibition, % at 10 µM. hit rate 0.31% among 340,000. FITC-arrestin peptide / GST-AP2 beads, flow cytometry; AP2 beta2 appendage carries R879A mutation;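 active = inhibition above a set limit, near 3 SD of compounds lacking own fluorescence, cut at about 54% in these data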;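 also: plate controls were DMSO wells for no effect and 5 µM unlabelled arrestin peptide for full effect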
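System: GST-tagged AP2 beta2-adaptin appendage (R879A) on 4 µm glutathione beads / Reagent: FITC-arrestin peptide, 50 nM / Detection: HyperCyt-sampled flow cytometry, FL1 channel, ex 488/em 535 nm / Timing: 12 min plus 1 h, RT / Buffer or medium: PBS plus Tween 20 (0.05%) and BSA (0.1%)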
NRP1-CendR mod – modulators of CendR peptide binding to human neuropilin-1 | O14786 | FAM-RPARPAR peptide binding to NRP-1, fluorescence polarization | inhibition, % at 25 µM | hit rate 0.85% among 360,000;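 active = inhibition or corrected inhibition above about 18%, plus a signal ratio from 0.5 to 1.5, limit read from the data, passing the limit was not always enough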
ADAM17 inh – inhibits human ADAM17. recombinant ADAM17, EDANS/DABCYL FRET peptide cleavage. inhibition, % at 6.95 µM. hit rate 0.83% among 370,000. AID 720648;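 active = inhibition above the mean of compounds lying between control limits plus 3 SD, set per campaign, cut at about 8.5% in these data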;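 also: 0% = DMSO-only wells as the low control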
Target sequence (P78536 215-824 limits assumed): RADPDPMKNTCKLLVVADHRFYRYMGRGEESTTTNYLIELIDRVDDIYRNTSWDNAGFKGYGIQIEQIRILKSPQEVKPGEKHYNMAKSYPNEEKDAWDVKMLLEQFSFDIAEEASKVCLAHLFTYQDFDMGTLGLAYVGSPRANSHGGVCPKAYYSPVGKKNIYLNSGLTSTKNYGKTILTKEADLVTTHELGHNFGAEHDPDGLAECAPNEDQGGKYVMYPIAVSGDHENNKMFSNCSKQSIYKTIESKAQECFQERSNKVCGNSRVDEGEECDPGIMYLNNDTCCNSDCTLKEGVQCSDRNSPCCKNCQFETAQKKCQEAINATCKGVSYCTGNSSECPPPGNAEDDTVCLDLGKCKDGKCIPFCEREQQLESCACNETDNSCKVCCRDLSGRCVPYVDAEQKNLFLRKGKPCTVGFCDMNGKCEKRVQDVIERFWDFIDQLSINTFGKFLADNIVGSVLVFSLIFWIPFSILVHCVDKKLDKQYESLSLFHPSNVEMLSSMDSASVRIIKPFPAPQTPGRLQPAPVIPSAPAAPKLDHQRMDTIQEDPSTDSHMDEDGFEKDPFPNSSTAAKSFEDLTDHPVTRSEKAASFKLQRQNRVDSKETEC
ADAM10 confirm – confirmation of inhibitors of human ADAM10. ADAM10 QFRET peptide cleavage, EDANS fluorescence. hit rate 1% among 2,100. shares compounds with ADAM10 inh. AID 743208. inhibition, % at 6.95 µM;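 active = inhibition above about 20% chosen separately for each screening run, limit read from the data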;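 also: 0% = DMSO wells and 100% = marimastat wells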
ADAM17 counter – ADAM17 inhibition, counter-screen for ADAM10 exosite hits; hit rate 0.5% among 2,100; ADAM17 QFRET peptide cleavage, EDANS fluorescence; inhibition, % at 6.95 µM; shares compounds with ADAM10 inh; AID 743214;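 active = mean triplicate inhibition above the solvent-only control wells' mean plus 3 SD, cut at about 12% in these data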;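 also: 0% = DMSO wells and 100% = marimastat wells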
ADAM10 counter – counter-screen for ADAM17 exosite inhibitors: inhibitors of human ADAM10; inhibition, % at 6.95 µM; hit rate 47% among 2,900; recombinant ADAM10, EDANS/DABCYL FRET peptide cleavage, 3 h; shares compounds with ADAM17 inh; AID 743256;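 active = mean inhibition over the triplicate runs exceeds the activity threshold set in the earlier primary screen, cut at about 20% in these data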;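 also: 0% = DMSO wells and 100% = marimastat wells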
ADAM17 confirm – human ADAM17 inhibition, confirmation; recombinant ADAM17, EDANS/DABCYL QFRET peptide cleavage; hit rate 65% among 2,900; inhibition, % at 6.95 µM; shares compounds with ADAM17 inh;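 active = mean inhibition across replicates above the hit cutoff set in the primary screen, cut at about 8.5% in these data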;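 also: 0% = DMSO wells and 100% = marimastat wells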
* hit, by the source's call; . = not tested or not shown.

SMILES	CaV13 FRET inh	ADAM10 inh	FAS TE block	Arr AP2 block	NRP1-CendR mod	ADAM17 inh	ADAM10 confirm	ADAM17 counter	ADAM10 counter	ADAM17 confirm
Cc1c(Cl)cccc1NC(=O)CCCn1cnc([N+](=O)[O-])n1	-6.9	2.4	1.6	-4.5	-0.8	-1.9	.	.	.	.
COc1ccccc1CNS(=O)(=O)c1cc(-c2cc(C)no2)ccc1C(C)C	-3.0	31.8*	23.1	17.3	-8.2	11.0*	2.0	0.8	16.9	11.6*
Nc1ccc(-c2cnc3ccccc3n2)cc1	-67.4	3.6	-7.2	15.2	-9.4	-2.1	.	.	.	.
CCCN1CCCCC(NC(=O)c2c(F)cccc2F)C1=O (centres undefined)	-1.3	-5.5	.	.	.	-3.2	.	.	.	.
Cc1nc2c(OCc3ccc(C(F)(F)F)cc3)cccn2c1N(C)CC1CC1	-2.5	-18.7	43.7	.	9.9	-0.8	.	.	.	.
COc1ccc(CNc2nc(C)c([N+](=O)[O-])c(C)c2C#N)cc1	-13.5	3.8	43.2	.	-4.8	1.8	.	.	.	.
COc1cc(O)c(C(CCN2CCN(c3ccccc3)CC2)c2ccc3c(c2)OCO3)c(OC)c1 (centres undefined)	-5.8	24.2*	24.7	0.2	12.1	12.4*	8.8	3.2	8.8	6.0
Fc1ccc(C(CCNCc2cccs2)c2ccco2)cc1 (centres undefined)	4.8	-2.7	2.4	-3.0	6.6	0.2	.	.	.	.
Cc1cc(O)c2c(c1)C(=O)[C@@]13Oc4c5c(c(O)c6c(O)cc(C)cc46)C(=O)C[C@H](O)[C@H]5[C@@H]1[C@@H](O)CC(=O)C3=C2O	.	.	16.1	21.4	6.3	.	.	.	.	.
CCSc1ccc([C@@H]2[C@H]3C(=O)N(C)C(=O)[C@H]3[C@]3(C(=O)OC)CCCCN23)cc1	-10.6	22.1*	11.1	25.9	4.2	17.8*	3.3	0.6	-2.5	5.0
COc1ccccc1C=NNC(=O)CSc1nc2ccccc2n1Cc1ccc(Cl)cc1	.	12.7	.	.	.	7.2	.	.	.	.
CC(C)Oc1ccc(CN2CCC2(C)C(=O)Nc2cnc3ccccc3c2)cc1 (centres undefined)	-5.5	-9.7	18.2	.	8.2	-1.3	.	.	.	.
Cc1ccc(CCNc2ccc3ccccc3c2)cn1	.	-21.1	1.3	10.0	3.4	-4.7	.	.	.	.
Cc1ccc(C(=O)NCCSc2ccc(Cl)cc2)cc1S(=O)(=O)Nc1ccccc1	-8.3	25.2*	27.8	3.5	-2.2	11.0*	7.5	2.5	27.0*	15.7*
CC(C)(C)OC(=O)CNC(=O)c1[nH]cnc1C(=O)NC(c1ccccc1)c1ccccc1	-3.0	26.8*	22.0	-2.8	12.4	15.8*	4.9	1.8	23.6*	14.0*
C=C(C)C(=O)OCC(O)COc1ccc(C(C)(C)c2ccc(OCC(O)COC(=O)C(=C)C)cc2)cc1 (centres undefined)	-5.1	35.2*	25.0	9.0	5.6	9.5*	7.6	1.9	33.1*	17.6*
CCOC(=O)c1c(C)[nH]c(C(=O)C(C)OC(=O)c2cccc(OCc3c(C)noc3C)c2)c1C (centres undefined)	-0.5	29.9*	17.1	6.8	6.6	13.4*	6.3	2.4	47.4*	22.5*
O=C(NCCC1=CCCCC1)c1ccc2c(c1)N(Cc1ccccc1)C(=O)CS2	-4.2	27.2*	32.3	-3.7	0.0	16.9*	8.5	1.6	25.8*	13.3*
